A word on the solubility: it is the dissolved amount per volume that the medium holds. The IC50 is the concentration at which inhibition is half-maximal.

Values after ≈ are worked out from the molar mass of the structure shown. Active and inactive are the calls of the source. The rule behind the calls is not given here.

The text below walks through data of ChEMBL document CHEMBL4725418, “Design, Synthesis, and Structure-Activity Relationship Studies of Dual Inhibitors of Soluble Epoxide Hydrolase and 5-Lipoxygenase” (J Med Chem, 2020).

Data set [1] deals with Mus musculus. The data set is described as follows: Anti-inflammatory activity in C57BL/6 mouse model of unilateral ureter obstruction-induced kidney inflammation and fibrosis assessed as reduction in TNFalpha mRNA expression at 3 mg/kg, ip dosed daily for 7 days by real-time qPCR analysis. Format: functional, organism-based. Particulars: time 7.0 day. Summed up: (§1)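 Mice with unilateral ureter obstruction to induce kidney inflammation and fibrosis, given compound or vehicle intraperitoneally. Ligated (UUO) and contralateral kidneys taken at day 7. Fibrosis read by AZAN and Sirius Red staining, with Sirius Red imaged under bright and polarized light. Macrophages detected by F4/80 staining, quantified as positive area. Col1a1, FN1, TNFα and Ccl2 mRNA measured in whole-kidney homogenates by real-time qRT-PCR normalized to GAPDH.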
(Quantitative PCR measures a nucleic acid by following its amplification.)

Data set [2] can be described thus: Solubility in pH 7.4 DPBS buffer. It counts as physicochemical.
Data set [3] addresses T1, Polyunsaturated fatty acid lipoxygenase ALOX15 (Homo sapiens) (UniProt P16050).
T1 sequence (whole entry): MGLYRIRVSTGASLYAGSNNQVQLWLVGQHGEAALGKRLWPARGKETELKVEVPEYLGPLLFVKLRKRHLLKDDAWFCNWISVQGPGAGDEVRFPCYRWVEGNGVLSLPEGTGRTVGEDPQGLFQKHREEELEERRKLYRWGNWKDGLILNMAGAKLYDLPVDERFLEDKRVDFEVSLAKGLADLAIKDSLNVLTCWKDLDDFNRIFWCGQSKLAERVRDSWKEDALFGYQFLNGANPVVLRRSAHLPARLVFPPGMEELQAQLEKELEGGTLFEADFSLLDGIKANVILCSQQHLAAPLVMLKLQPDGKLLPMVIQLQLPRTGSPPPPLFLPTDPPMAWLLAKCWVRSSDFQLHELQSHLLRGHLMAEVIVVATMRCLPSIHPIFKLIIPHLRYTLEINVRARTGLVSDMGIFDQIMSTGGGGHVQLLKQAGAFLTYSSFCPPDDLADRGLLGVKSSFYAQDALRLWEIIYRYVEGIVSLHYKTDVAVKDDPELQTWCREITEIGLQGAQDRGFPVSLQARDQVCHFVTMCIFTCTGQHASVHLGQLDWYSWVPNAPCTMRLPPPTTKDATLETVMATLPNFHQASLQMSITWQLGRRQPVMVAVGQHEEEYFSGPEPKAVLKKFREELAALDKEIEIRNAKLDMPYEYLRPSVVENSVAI
The data set is described as follows: Activation of 15-LOX in human PMNL pre-incubated for 15 mins before addition of AA and A23187 and measured after 10 mins by HPLC/UV assay. Particulars: filed as activator, time 25.0 min.

The target in data set [4] is T2, Polyunsaturated fatty acid 5-lipoxygenase (Homo sapiens, UniProt P09917).
T2 sequence (P09917 whole entry): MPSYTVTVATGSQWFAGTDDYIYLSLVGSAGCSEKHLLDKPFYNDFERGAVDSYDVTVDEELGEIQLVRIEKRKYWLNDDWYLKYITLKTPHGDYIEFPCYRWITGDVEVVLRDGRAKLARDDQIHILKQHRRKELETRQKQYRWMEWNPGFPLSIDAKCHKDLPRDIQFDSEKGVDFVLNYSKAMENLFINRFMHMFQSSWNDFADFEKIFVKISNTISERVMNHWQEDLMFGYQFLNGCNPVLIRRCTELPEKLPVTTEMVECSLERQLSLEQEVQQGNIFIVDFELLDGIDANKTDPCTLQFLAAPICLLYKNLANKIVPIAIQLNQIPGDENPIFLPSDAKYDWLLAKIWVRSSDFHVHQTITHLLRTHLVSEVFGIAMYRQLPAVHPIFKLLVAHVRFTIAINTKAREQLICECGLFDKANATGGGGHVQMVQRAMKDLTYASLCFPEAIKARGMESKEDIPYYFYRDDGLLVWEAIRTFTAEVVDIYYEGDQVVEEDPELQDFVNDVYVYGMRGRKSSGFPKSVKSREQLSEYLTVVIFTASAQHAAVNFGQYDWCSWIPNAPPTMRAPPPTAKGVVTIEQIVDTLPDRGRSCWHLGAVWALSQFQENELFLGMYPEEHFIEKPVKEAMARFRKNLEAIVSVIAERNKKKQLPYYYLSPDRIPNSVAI
The data set is described as follows: Inhibition of 5-LOX (unknown origin) expressed in Escherichia coli BL21-(DE3) pre-incubated for 15 mins before AA substrate addition and measured after 10 mins by HPLC/UV assay. Summed up: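 Recombinant 5-LOX activity measured with arachidonic acid as substrate; product formation monitored by HPLC. IC50 from at least three independent determinations (n ≥ 3), reported with 95% confidence interval.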

For data set [5], the species on record is Mus musculus. The data set can be described thus: Inhibition of sEH in naive mouse assessed as increase in plasma EET/DHET ratio level. Format: functional. A digest of the protocol:
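Plasma from naive mice given a single oral 3 mg/kg dose analyzed for EET/DHET ratio as a read-out of sEH inhibition.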

Data set [6] has as its target T2, Polyunsaturated fatty acid 5-lipoxygenase. The data set can be described thus: Inhibition of 5-LOX in human PMNL assessed as reduction in 5-HETE and LTB4 formation pre-incubated for 15 mins before addition of AA and A23187 and measured after 10 mins by HPLC/UV assay.
Data set [7] concerns Mus musculus. The data set can be described thus: Anti-inflammatory activity in C57BL/6 mouse model of unilateral ureter obstruction-induced kidney inflammation and fibrosis assessed as reduction in Ccl2 mRNA expression at 3 mg/kg, ip dosed daily for 7 days by real-time qPCR analysis. Particulars: time 7.0 day. It counts as functional, organism-based. A digest of the protocol: as §1

Turning to `C[C@H](C#Cc1cccc(C(=O)NCCC(c2ccc(F)cc2)c2ccc(F)cc2)c1)N(O)C(N)=O`, the outcome (in the data set on Mus musculus [1]; in data set [3]; in the data set listed under Mus musculus [5]; in the data set on Mus musculus [7]) was Active. The molecule further registered a solubility in data set [2] of 3 µM (≈ 1.43 µg/mL). Further, the IC50 in data set [4] was 110 nM; in data set [6], 210 nM.
